Reference: ChEMBL document CHEMBL1140345, “Conformational constraint in oxazolidinone antibacterials. Synthesis and structure-activity studies of (azabicyclo[3.1.0]hexylphenyl)oxazolidinones” (2005)
Values after ≈ are worked out from the molar mass of the structure shown.

Experiments:
Enterococcus faecalis [1] = assay: Minimum inhibitory concentration against Enterococcus faecalis UC9217; assay type: functional
Summary of the method: (§1)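 Broth microdilution MIC following the NCCLS M7-A4 approved standard for dilution susceptibility testing of aerobically growing bacteria. The method is taken as accurate to within one dilution.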

Staphylococcus aureus [2] = assay: Minimum inhibitory concentration against methicillin, ciprofloxacin, rifampin, imipenem-resistant Staphylococcus aureus UC12673; assay type: functional
Summary of the method: (§2)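 MIC determined by standard broth microdilution following the NCCLS M7-A4 approved standard for dilution susceptibility testing of aerobically growing bacteria.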

Staphylococcus aureus [3] = assay: Minimum inhibitory concentration against methicillin-susceptible Staphylococcus aureus UC9213; assay type: functional; summary of the method: as §2
Streptococcus pneumoniae [4] = assay: Minimum inhibitory concentration against penicillin-susceptible Streptococcus pneumoniae UC9912; assay type: functional; details: Streptococcus pneumoniae; read-out: MIC; summary of the method: as §1
Haemophilus influenzae [5] = assay: Minimum inhibitory concentration against ampicillin-reisitant Haemophilus influenzae UC30063; assay type: functional; details: Haemophilus influenzae; read-out: MIC; summary of the method: as §1
[6] = tested on: Staphylococcus epidermidis; assay: Minimum inhibitory concentration against methicillin-resistant Staphylococcus epidermidis UC12084
Escherichia coli = assay: Minimum inhibitory concentration against Escherichia coli UC6674; assay type: functional; summary of the method: as §1
Staphylococcus aureus [7] = assay: Minimum inhibitory concentration against methicillin, ciprofloxacin, rifampin, imipenem-resistant Staphylococcus aureus UC12673; Range is 1-2 ug/mL; assay type: functional; summary of the method: as §2
Enterococcus faecalis [8] = assay: Minimum inhibitory concentration against Enterococcus faecalis UC9217; Range is 1-2 ug/mL; assay type: functional; summary of the method: as §1
Staphylococcus aureus [9] = assay: Minimum inhibitory concentration against methicillin-susceptible Staphylococcus aureus UC9213; Range is 2-4 ug/mL; assay type: functional; summary of the method: as §2
Staphylococcus aureus [10] = assay: Minimum inhibitory concentration against methicillin, ciprofloxacin, rifampin, imipenem-resistant Staphylococcus aureus UC12673; Range is 2-4 ug/mL; assay type: functional; summary of the method: as §2
Streptococcus pneumoniae [11] = assay: Minimum inhibitory concentration against penicillin-susceptible Streptococcus pneumoniae UC9912; Range is 0.5-1 ug/mL; assay type: functional; summary of the method: as §1
Haemophilus influenzae [12] = assay: Minimum inhibitory concentration against ampicillin-reisitant Haemophilus influenzae UC30063; Range is from 4-8 ug/mL; assay type: functional; summary of the method: as §1
[13] = tested on: Staphylococcus epidermidis; assay: Minimum inhibitory concentration against methicillin-resistant Staphylococcus epidermidis UC12084; Range is from 0.5-1 ug/mL
Streptococcus pneumoniae [14] = assay: Minimum inhibitory concentration against penicillin-susceptible Streptococcus pneumoniae UC9912; Range is 1-2 ug/mL; assay type: functional; summary of the method: as §1
[15] = tested on: Staphylococcus epidermidis; assay: Minimum inhibitory concentration against methicillin-resistant Staphylococcus epidermidis UC12084; Range is 1-2 ug/mL

## O=C(NC[C@H]1CN(c2cc(F)c(N3C[C@@H]4[C@H](C3)[C@H]4C(=O)O)c(F)c2)C(=O)O1)C(Cl)Cl
Enterococcus faecalis [1]
  MIC: 0.5 µg/mL (≈ 1.08 µM)
Staphylococcus aureus [2]
  MIC: 0.5 µg/mL (≈ 1.08 µM)
Staphylococcus aureus [3]
  MIC: 1 µg/mL (≈ 2.15 µM)
Streptococcus pneumoniae [4]
  MIC: 0.5 µg/mL (≈ 1.08 µM)
Haemophilus influenzae [5]
  MIC: 4 µg/mL (≈ 8.62 µM)
[6]
  MIC: 0.5 µg/mL (≈ 1.08 µM)

## CNC(=O)[C@H]1[C@@H]2CN(c3c(F)cc(N4C[C@H](CNC(C)=O)OC4=O)cc3F)C[C@@H]21
Escherichia coli
  MIC: > 64 µg/mL
Enterococcus faecalis [1]
  MIC: 1 µg/mL (≈ 2.45 µM)
Staphylococcus aureus [2]
  MIC: 2 µg/mL (≈ 4.9 µM)
Staphylococcus aureus [3]
  MIC: 2 µg/mL (≈ 4.9 µM)
Streptococcus pneumoniae [4]
  MIC: 0.5 µg/mL (≈ 1.22 µM)
Haemophilus influenzae [5]
  MIC: 16 µg/mL (≈ 39.2 µM)
[6]
  MIC: 1 µg/mL (≈ 2.45 µM)

## CC(=O)NC[C@H]1CN(c2cc(F)c(N3C[C@@H]4[C@H](C3)[C@H]4C(=O)NCc3ccccn3)c(F)c2)C(=O)O1
Enterococcus faecalis [1]
  MIC: 1 µg/mL (≈ 2.06 µM)
Staphylococcus aureus [2]
  MIC: 4 µg/mL (≈ 8.24 µM)
Staphylococcus aureus [3]
  MIC: 4 µg/mL (≈ 8.24 µM)
Streptococcus pneumoniae [4]
  MIC: 0.5 µg/mL (≈ 1.03 µM)
Haemophilus influenzae [5]
  MIC: > 64 µg/mL
[6]
  MIC: 1 µg/mL (≈ 2.06 µM)

## CC(=O)NC[C@H]1CN(c2cc(F)c(N3C[C@@H]4[C@H](C3)[C@H]4C(=O)NO)c(F)c2)C(=O)O1
Escherichia coli
  MIC: > 64 µg/mL
Enterococcus faecalis [1]
  MIC: 2 µg/mL (≈ 4.87 µM)
Staphylococcus aureus [2]
  MIC: 4 µg/mL (≈ 9.75 µM)
Staphylococcus aureus [3]
  MIC: 4 µg/mL (≈ 9.75 µM)
Streptococcus pneumoniae [4]
  MIC: 1 µg/mL (≈ 2.44 µM)
Haemophilus influenzae [5]
  MIC: 32 µg/mL (≈ 78 µM)
[6]
  MIC: 2 µg/mL (≈ 4.87 µM)

## N[C@@H]1[C@H]2CN(c3c(F)cc(N4C[C@H](CNC(=O)C(F)F)OC4=O)cc3F)C[C@@H]12
Enterococcus faecalis [1]
  MIC: 2 µg/mL (≈ 4.97 µM)
Staphylococcus aureus [2]
  MIC: 2 µg/mL (≈ 4.97 µM)
Staphylococcus aureus [3]
  MIC: 4 µg/mL (≈ 9.94 µM)
Streptococcus pneumoniae [4]
  MIC: 1 µg/mL (≈ 2.49 µM)
Haemophilus influenzae [5]
  MIC: 8 µg/mL (≈ 19.9 µM)
[6]
  MIC: 2 µg/mL (≈ 4.97 µM)

## CC(=O)NC[C@H]1CN(c2cc(F)c(N3C[C@@H]4[C@H](C3)[C@H]4C(=O)N(C)C)c(F)c2)C(=O)O1
Escherichia coli
  MIC: > 64 µg/mL
Enterococcus faecalis [1]
  MIC: 4 µg/mL (≈ 9.47 µM)
Staphylococcus aureus [2]
  MIC: 4 µg/mL (≈ 9.47 µM)
Staphylococcus aureus [3]
  MIC: 4 µg/mL (≈ 9.47 µM)
Streptococcus pneumoniae [4]
  MIC: 2 µg/mL (≈ 4.73 µM)
Haemophilus influenzae [5]
  MIC: 64 µg/mL (≈ 152 µM)
[6]
  MIC: 2 µg/mL (≈ 4.73 µM)

## CC(=O)NC[C@H]1CN(c2cc(F)c(N3C[C@@H]4[C@H](C3)[C@H]4C(=O)Nc3nccs3)c(F)c2)C(=O)O1
Enterococcus faecalis [1]
  MIC: 0.5 µg/mL (≈ 1.05 µM)
Staphylococcus aureus [2]
  MIC: 1 µg/mL (≈ 2.09 µM)
Staphylococcus aureus [3]
  MIC: 2 µg/mL (≈ 4.19 µM)
Streptococcus pneumoniae [4]
  MIC: 0.13 µg/mL (≈ 0.272 µM)
Haemophilus influenzae [5]
  MIC: > 64 µg/mL
[6]
  MIC: 0.25 µg/mL (≈ 0.524 µM)

## CC(=O)NC[C@H]1CN(c2cc(F)c(N3C[C@@H]4[C@H](C3)[C@H]4C(=O)NOCc3ccccc3)c(F)c2)C(=O)O1
Escherichia coli
  MIC: > 64 µg/mL
Enterococcus faecalis [1]
  MIC: 2 µg/mL (≈ 4 µM)
Staphylococcus aureus [2]
  MIC: 2 µg/mL (≈ 4 µM)
Staphylococcus aureus [3]
  MIC: 4 µg/mL (≈ 7.99 µM)
Streptococcus pneumoniae [4]
  MIC: 1 µg/mL (≈ 2 µM)
Haemophilus influenzae [5]
  MIC: > 64 µg/mL
[6]
  MIC: 1 µg/mL (≈ 2 µM)

## CC(=O)NC[C@H]1CN(c2cc(F)c(N3C[C@@H]4[C@H](C3)[C@H]4C(=O)NCc3ccco3)c(F)c2)C(=O)O1
Enterococcus faecalis [1]
  MIC: 1 µg/mL (≈ 2.11 µM)
Staphylococcus aureus [2]
  MIC: 2 µg/mL (≈ 4.22 µM)
Staphylococcus aureus [3]
  MIC: 2 µg/mL (≈ 4.22 µM)
Streptococcus pneumoniae [4]
  MIC: 0.5 µg/mL (≈ 1.05 µM)
Haemophilus influenzae [5]
  MIC: > 64 µg/mL
[6]
  MIC: 1 µg/mL (≈ 2.11 µM)

## COc1ccc(NC(=O)[C@H]2[C@@H]3CN(c4c(F)cc(N5C[C@H](CNC(C)=O)OC5=O)cc4F)C[C@@H]32)cn1
Enterococcus faecalis [1]
  MIC: 1 µg/mL (≈ 1.99 µM)
Staphylococcus aureus [2]
  MIC: 2 µg/mL (≈ 3.99 µM)
Staphylococcus aureus [3]
  MIC: 2 µg/mL (≈ 3.99 µM)
Streptococcus pneumoniae [4]
  MIC: 0.5 µg/mL (≈ 0.997 µM)
Haemophilus influenzae [5]
  MIC: > 64 µg/mL
[6]
  MIC: 1 µg/mL (≈ 1.99 µM)

## N[C@@H]1[C@H]2CN(c3c(F)cc(N4C[C@H](CNC(=O)C(Cl)Cl)OC4=O)cc3F)C[C@@H]12
Enterococcus faecalis [1]
  MIC: 2 µg/mL (≈ 4.59 µM)
Staphylococcus aureus [2]
  MIC: 2 µg/mL (≈ 4.59 µM)
Staphylococcus aureus [3]
  MIC: 4 µg/mL (≈ 9.19 µM)
Streptococcus pneumoniae [4]
  MIC: 0.5 µg/mL (≈ 1.15 µM)
Haemophilus influenzae [5]
  MIC: 4 µg/mL (≈ 9.19 µM)
[6]
  MIC: 2 µg/mL (≈ 4.59 µM)

## CC(=O)NC[C@H]1CN(c2cc(F)c(N3C[C@@H]4[C@@H](O)[C@@H]4C3)c(F)c2)C(=O)O1
Staphylococcus aureus [7]
  MIC: 2 µg/mL (≈ 5.44 µM)
Escherichia coli
  MIC: > 64 µg/mL
Streptococcus pneumoniae [4]
  MIC: 1 µg/mL (≈ 2.72 µM)
Haemophilus influenzae [5]
  MIC: 16 µg/mL (≈ 43.6 µM)
Enterococcus faecalis [8]
  MIC: 2 µg/mL (≈ 5.44 µM)
Staphylococcus aureus [9]
  MIC: 4 µg/mL (≈ 10.9 µM)
[6]
  MIC: 1 µg/mL (≈ 2.72 µM)

## CC(=O)NC[C@H]1CN(c2cc(F)c(N3C[C@@H]4[C@H](C3)[C@H]4NC=O)c(F)c2)C(=O)O1
Staphylococcus aureus [10]
  MIC: 4 µg/mL (≈ 10.1 µM)
Escherichia coli
  MIC: > 64 µg/mL
Enterococcus faecalis [1]
  MIC: 2 µg/mL (≈ 5.07 µM)
Haemophilus influenzae [5]
  MIC: 32 µg/mL (≈ 81.1 µM)
Staphylococcus aureus [9]
  MIC: 4 µg/mL (≈ 10.1 µM)
Streptococcus pneumoniae [11]
  MIC: 1 µg/mL (≈ 2.54 µM)
[6]
  MIC: 1 µg/mL (≈ 2.54 µM)

## CC(=O)NC[C@H]1CN(c2cc(F)c(N3C[C@@H]4[C@H](C3)[C@H]4C(=O)O)c(F)c2)C(=O)O1
Escherichia coli
  MIC: > 64 µg/mL
Enterococcus faecalis [1]
  MIC: 1 µg/mL (≈ 2.53 µM)
Staphylococcus aureus [2]
  MIC: 1 µg/mL (≈ 2.53 µM)
Staphylococcus aureus [3]
  MIC: 2 µg/mL (≈ 5.06 µM)
Streptococcus pneumoniae [4]
  MIC: 1 µg/mL (≈ 2.53 µM)
Haemophilus influenzae [12]
  MIC: 8 µg/mL (≈ 20.2 µM)
[13]
  MIC: 1 µg/mL (≈ 2.53 µM)

## CCC(=O)NC[C@H]1CN(c2cc(F)c(N3C[C@@H]4[C@H](C3)[C@H]4C(=O)O)c(F)c2)C(=O)O1
Enterococcus faecalis [1]
  MIC: 1 µg/mL (≈ 2.44 µM)
Staphylococcus aureus [2]
  MIC: 1 µg/mL (≈ 2.44 µM)
Staphylococcus aureus [3]
  MIC: 2 µg/mL (≈ 4.89 µM)
Streptococcus pneumoniae [14]
  MIC: 2 µg/mL (≈ 4.89 µM)
Haemophilus influenzae [5]
  MIC: 8 µg/mL (≈ 19.5 µM)
[15]
  MIC: 2 µg/mL (≈ 4.89 µM)
